Data from PMC3399519 (European Journal of Medicinal Chemistry, 2011).
“Also recorded” adds a separate entry of the source. Read-outs that look alike come from different tables or passages of the source.

How the values were obtained:
Tip60 [1] = target: T1, Tip60 (Homo sapiens, UniProt Q92993); assay: Radioisotope-labeled histone acetyltransferase assay, Tip60; format: biochemical; conditions: for Tip60 inhibition (in words): 200 µM compound; for selectivity for Tip60 in comparison with PCAF and p300: recombinant enzyme inhibition assays
[2] = system: HAT activity in HeLa nuclear extracts (histone H4 acetylation); assay: ELISA acetyltransferase assay with HeLa nuclear extracts, histone H4 peptide; format: biochemical; conditions: for inhibition of cellular HAT activity (HeLa nuclear extracts): 200 µM compound, histone H4; for inhibition of HAT activity in HeLa nuclear extracts (in words): histone H4 acetylation
Outline: (§1)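 HeLa nuclear extract (2.5 µg/mL final protein) acetylates biotinylated histone H3 (aa 1–21) or H4 (aa 2–24) peptide immobilised via streptavidin. Reaction runs 15 min, read by anti-acetyl-lysine ELISA. H3 tested at 50 µM against H4. Triplicates, scaled to no-inhibitor and no-enzyme controls.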

[3] = system: HAT activity in HeLa nuclear extracts (histone H3 acetylation); format: biochemical; conditions: 50 µM compound
Outline: as §1

p300 [4] = conditions: read-out: IC50 p300; estimated by Kundu et al. ref 7; cited from earlier work
PCAF [5] = conditions: read-out: IC50 PCAF; estimated by Kundu et al. ref 7; cited from earlier work
p300 [6] = conditions: read-out: IC50 p300; Souto et al. ref 11; cited from earlier work
PCAF [7] = conditions: read-out: IC50 PCAF; previous characterization with a different assay ref 12; cited from earlier work
[8] = target: T2, human recombinant p300 HAT domain (Homo sapiens, UniProt Q09472); assay: Radioisotope-labeled histone acetyltransferase assay, p300; format: biochemical; conditions: 200 µM compound
T2 sequence (Q09472 1287-1663 limits assumed): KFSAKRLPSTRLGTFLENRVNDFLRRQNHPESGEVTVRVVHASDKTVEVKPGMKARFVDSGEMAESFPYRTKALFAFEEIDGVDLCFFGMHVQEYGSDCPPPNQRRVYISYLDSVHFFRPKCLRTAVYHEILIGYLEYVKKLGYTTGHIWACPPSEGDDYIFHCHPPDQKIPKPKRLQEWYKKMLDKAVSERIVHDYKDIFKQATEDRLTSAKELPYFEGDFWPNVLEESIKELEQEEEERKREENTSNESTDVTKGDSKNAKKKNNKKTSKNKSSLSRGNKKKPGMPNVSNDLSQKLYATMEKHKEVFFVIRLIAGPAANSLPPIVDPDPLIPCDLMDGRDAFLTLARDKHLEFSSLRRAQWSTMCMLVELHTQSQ

[9] = target: human recombinant PCAF HAT domain (Homo sapiens, UniProt Q92831); assay: Radioisotope-labeled histone acetyltransferase assay, PCAF; format: biochemical; conditions: 200 µM compound
Tip60 [10] = target: T1, Tip60; assay: Steady-state kinetic characterization of Tip60 inhibition; format: biochemical
[11] = system: HAT activity of nuclear extracts of brain tissue samples; format: biochemical, rats; conditions: 30 µM inhibitor, histone H3 as acetyl acceptor
Outline: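 Nuclear extracts come from tissue of different brain regions, at 40 µg/mL protein, standardised by protein content. Biotinylated histone H3 peptide (aa 1–21) is streptavidin-immobilised as acceptor. Buffer: 50 mM HEPES pH 7.4 with Triton X-100, EDTA, BSA and DTT. Inhibitor at 30 µM, 15 min reaction, anti-acetyl-lysine ELISA. Triplicates for each of two animals, blanks subtracted.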

HEP G2 cells = HEP G2 cells ref 12; cited from earlier work

T1 sequence (Q92993 whole entry): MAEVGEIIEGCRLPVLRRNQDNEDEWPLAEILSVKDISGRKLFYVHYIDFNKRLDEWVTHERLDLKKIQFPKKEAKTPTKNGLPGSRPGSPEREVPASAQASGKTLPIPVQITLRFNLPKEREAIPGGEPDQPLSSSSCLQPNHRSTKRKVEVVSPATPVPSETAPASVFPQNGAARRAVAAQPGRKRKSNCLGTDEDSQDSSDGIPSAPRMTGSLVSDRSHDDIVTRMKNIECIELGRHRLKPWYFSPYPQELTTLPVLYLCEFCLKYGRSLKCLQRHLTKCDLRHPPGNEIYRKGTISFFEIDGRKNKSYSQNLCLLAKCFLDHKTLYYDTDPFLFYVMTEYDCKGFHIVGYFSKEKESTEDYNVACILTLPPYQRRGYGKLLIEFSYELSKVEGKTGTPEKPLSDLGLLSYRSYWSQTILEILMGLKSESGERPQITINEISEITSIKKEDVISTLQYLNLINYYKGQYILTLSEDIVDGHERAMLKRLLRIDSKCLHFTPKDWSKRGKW
Sequence of human recombinant PCAF HAT domain (Q92831 493-658): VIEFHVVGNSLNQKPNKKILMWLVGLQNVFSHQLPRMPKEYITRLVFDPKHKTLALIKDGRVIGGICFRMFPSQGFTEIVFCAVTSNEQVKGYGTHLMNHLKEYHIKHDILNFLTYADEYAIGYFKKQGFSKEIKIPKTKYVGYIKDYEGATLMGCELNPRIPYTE

| Compound | Tip60 inhibition (in words) (Tip60 [1]) | inhibition of cellular HAT activity (HeLa nuclear extracts) [2] [%] | also measured |
| --- | --- | --- | --- |
| CC(C)CCCC(C)CCOc1ccc(CCc2cccc(O)c2C(=O)O)cc1 (stereo not shown) [6a] | also inhibited the Tip60 HAT activity | > 50 |  |
| COCCOc1ccc(CCc2cccc(O)c2C(=O)O)cc1 [6b] | very weakly inhibit; also recorded: very poor inhibitors |  | inhibition of HAT activity in HeLa nuclear extracts (in words) [2]: strongly reduced HAT inhibitory potency; also recorded: poor inhibition |
| CCCCCOc1ccc(CCc2cccc(O)c2C(=O)O)cc1C(C)=O [6c] | also inhibited the Tip60 HAT activity | > 50 |  |
| CCCCCOc1ccc(CCc2cccc(O)c2C(=O)O)cc1C(C)O (stereo not shown) [6d] | very weakly inhibit |  | potency on HeLa nuclear extracts compared to recombinant Tip60 [2]: more potent on HeLa nuclear extracts than for the recombinant Tip60 |
| CCCCCCCOc1ccc(CCc2cccc(O)c2C(=O)O)cc1C(C)=O [6f] | also inhibited the Tip60 HAT activity | > 50 |  |
| CCCCCc1cccc(O)c1C(=O)O [6h] | very poor inhibitors |  | inhibition of HAT activity in HeLa nuclear extracts (in words) [2]: strongly reduced HAT inhibitory potency; also recorded: poor inhibition |
| CCCCCCCCCCCCCCCc1cccc(O)c1C(=O)O [16 (AA), 6-pentadecylsalicylic acid, reference compound] | almost completely; also recorded: also inhibited the Tip60 HAT activity | > 50 | inhibition at 200 µM (Tip60 [1]; read-out: inhibition of Tip60 activity): > 76%; inhibitory potency on histone H3 acetylation compared to histone H4 acetylation [3]: almost equal potency for both histones; IC50 (p300 [4]): 8.5 µM; IC50 (PCAF [5]): 5 µM; IC50 (p300 [6]): 50 to 100 µM; IC50 (PCAF [7]): ~1 mM |
| CCCCCCCCCCCCCC#Cc1ccccc1C(=O)OC [compound 11] | also inhibited the Tip60 HAT activity | > 50 |  |
| CCCCCCCCCCCCCCCc1ccccc1C(=O)O [compound 12] | also inhibited the Tip60 HAT activity | > 50 |  |
| CCCCCCCc1ccc(CCc2cc(O)cc(O)c2C(=O)O)cc1 [compound 15] |  |  | potency on HeLa nuclear extracts compared to recombinant Tip60 [2]: more potent on HeLa nuclear extracts than for the recombinant Tip60 |
| CCCCCCCCCCc1cccc(O)c1C(=O)O [compound 17] | also inhibited the Tip60 HAT activity | > 50 | inhibitory potency on histone H3 acetylation compared to histone H4 acetylation [3]: almost equal potency for both histones |
| CCCCCCCCCCCCCCCc1cc(O)cc(O)c1C(=O)O [compound 18] | also inhibited the Tip60 HAT activity | > 50 | selectivity for Tip60 in comparison with PCAF and p300 (Tip60 [1]): selective for Tip60 |
| CCCCCCCCCCc1cc(O)cc(O)c1C(=O)O [compound 19] | also inhibited the Tip60 HAT activity | > 50 | selectivity for Tip60 in comparison with PCAF and p300 (Tip60 [1]): selective for Tip60 |
| CCCCCCCc1ccc(CCc2cccc(O)c2C(=O)O)cc1 [compound 20] | also inhibited the Tip60 HAT activity | > 50 | inhibition at 200 µM (Tip60 [1]; read-out: inhibition of Tip60 activity, 200 µM compound, 100 nM Tip60, 10 µM Ac-CoA, 100 µM H4-20): > 76%; effect on p300 activity (in words) [8]: no inhibitory impact; also recorded: no observable inhibitory effect; effect on PCAF activity (in words) [9]: no inhibitory impact; also recorded: no observable inhibitory effect; inhibition pattern with respect to Ac-CoA (Tip60 [10]): essentially competitive with respect to Ac-CoA; inhibition of HAT activity of nuclear extracts of different brain regions [11]: equal potency to AA |
| CCCCCOc1ccc(/C=C\c2cccc(O)c2C(=O)O)cc1 [compound 21] | also inhibited the Tip60 HAT activity | > 50 | selectivity for Tip60 in comparison with PCAF and p300 (Tip60 [1]): selective for Tip60; effect on PCAF activity (in words) [9]: enhance the PCAF activity significantly; inhibition of HAT activity in HeLa nuclear extracts (in words) [2]: high inhibitory activity; inhibitory potency on histone H3 acetylation compared to histone H4 acetylation [3]: opposite; inhibition of histone acetylation in HEP G2 cells compared to 16 (AA) (HEP G2 cells): more potent inhibitor of histone acetylation than 16 (AA) |
| CCCCCOc1ccc(CCc2cccc(O)c2C(=O)O)cc1 [compound 24] | also inhibited the Tip60 HAT activity | > 50 | effect on PCAF activity (in words) [9]: enhance the PCAF activity significantly; inhibitory potency on histone H3 acetylation compared to histone H4 acetylation [3]: opposite |
| CCCCCCCCCCCCCCOc1ccc(CCc2cccc(O)c2C(=O)O)cc1 [compound 25] | only modest inhibitory activity; also recorded: also inhibited the Tip60 HAT activity | > 50 | inhibitory potency on histone H3 acetylation compared to histone H4 acetylation [3]: opposite |
